The values below come from ChEMBL document CHEMBL4665803, “Discovery of Covalent Inhibitors Targeting the Transcriptional Enhanced Associate Domain Central Pocket” (J Med Chem, 2020).

Experiment [1] deals with T1, Transcriptional enhancer factor TEF-3 (Homo sapiens, UniProt Q15561). Description: Inhibition of TEAD4 in HEK293 cells assessed as reduction in ANKRD1 mRNA expression at 1 uM measured after 6 hrs by SYBR green dye based RT-PCR analysis relative to control. In kind it is cell-based. The gist of the method:
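HEK293 cells treated with DMSO or compound for 6 h; ANKRD1 mRNA measured by RT-qPCR relative to the DMSO control.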

The target of experiment [2] is Transcriptional enhancer factor TEF-3 (Mus musculus) (UniProt Q62296). In words: Binding affinity to nonacylated mouse TEAD4 at 0.5 mM by 1H-15N HSQC spectra analysis. The gist of the method: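 1H–15N HSQC of 13C/15N-labeled mTEAD4, deacylated with hydroxylamine; spectra with DMSO or compound (0.5 mM) recorded at 37 °C on a 600 MHz cryoprobe instrument in 20 mM HEPES pH 7.3, 150 mM NaCl, 1 mM DTT; spectra overlaid.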

Experiment [3] has as its target T1, Transcriptional enhancer factor TEF-3. Description: Binding affinity to nonacylated N-terminal His6-tagged human TEAD4 (217 to 434 residues) expressed in Escherichia coli BL21-CodonPlus (DE3)-RIPL cells assessed as inhibition of protein-FAM-YAP (50 to 100 residues) interaction preincubated for 10 mins followed by FAM YAP addition and measured after 1 hr by fluorescence assay. The gist of the method:
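FP competition in PBS pH 7.5: serially diluted compound preincubated 10 min at room temperature with TEAD4 protein, then FAM-YAP50–100 added; shaken 1 h at room temperature, FP read at Ex/Em 485/535 nm. Final FAM/protein: nonacylated hTEAD4 2 nM/5 nM; acylated hTEAD4 3 nM/15 nM. Compound stocks 10 mM in DMSO. IC50 from curve fitting.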

The target is the same in experiment [4]. In words: Inhibition of CPM binding to N-terminal His6-tagged human TEAD4 (217 to 434 residues) expressed in Escherichia coli BL21-CodonPlus (DE3)-RIPL cells preincubated for 10 mins followed by CPM addition and measured after 1 hr by fluorescence assay. To be noted: for inhibition: time 70.0 min.
The target is the same in experiment [5]. Description: Inhibition of CPM binding to N-terminal His6-tagged human TEAD4 (217 to 434 residues) expressed in Escherichia coli BL21-CodonPlus (DE3)-RIPL cells at 12.5 uM preincubated for 10 mins followed by CPM addition and measured after 1 hr by fluorescence assay relative to control. To be noted: time 70.0 min.
For experiment [6] the target is unchanged. Description: Inhibition of FITC-labeled palmitate tracer binding to N-terminal His6-tagged human TEAD4 (217 to 434 residues) expressed in Escherichia coli BL21-CodonPlus (DE3)-RIPL cells preincubated for 10 mins followed by FITC-labeled palmitate tracer addition and measured after 1 hr by fluorescence assay. The gist of the method:
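FP competition in 25 mM HEPES, 150 mM NaCl, pH 6.5: serially diluted compound preincubated 10 min at room temperature with nonacylated hTEAD4, then FITC-palmitate tracer added (final 50 nM protein, 10 nM tracer); shaken 1 h at room temperature, FP at Ex/Em 485/535 nm. Tracer Kd from saturation binding.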

For experiment [7] the target is unchanged. Description: Selectivity ratio of apparent IC50 for inhibition of CPM binding to N-terminal His6-tagged human TEAD4 (217 to 434 residues) expressed in Escherichia coli BL21-CodonPlus (DE3)-RIPL cells to IC50 for inhibition of FITC-labeled palmitate tracer binding to N-terminal His6-tagged human TEAD4 (217 to 434 residues) expressed in Escherichia coli BL21-CodonPlus (DE3)-RIPL cells.

For experiment [8] the target is unchanged. In words: Binding affinity to nonacylated N-terminal His6-tagged human TEAD4 (217 to 434 residues) expressed in Escherichia coli BL21-CodonPlus (DE3)-RIPL cells assessed as melting temperature at 80 uM after 10 mins by SYPRO orange dye-based differential scanning fluorimetry method (reference value: 41 degreeC).
For experiment [9] the target is unchanged. In words: Binding affinity to nonacylated N-terminal His6-tagged human TEAD4 (217 to 434 residues) expressed in Escherichia coli BL21-CodonPlus (DE3)-RIPL cells at 8 equiv after 1 hr by ESI-MS spectrophotometric analysis. A digest of the protocol:
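Whole-protein ESI–MS: 1 μM hTEAD4 incubated 1 h at room temperature with 8 equiv compound in 25 mM HEPES, 150 mM NaCl, pH 6.5; centrifuged, injected via online desalting column to UPLC-MS; masses deconvoluted to detect adducts.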

Molecules are shown by their SMILES. The source made the active and inactive calls. No cut-off for these calls is given here.

T1 sequence (Q15561 whole entry): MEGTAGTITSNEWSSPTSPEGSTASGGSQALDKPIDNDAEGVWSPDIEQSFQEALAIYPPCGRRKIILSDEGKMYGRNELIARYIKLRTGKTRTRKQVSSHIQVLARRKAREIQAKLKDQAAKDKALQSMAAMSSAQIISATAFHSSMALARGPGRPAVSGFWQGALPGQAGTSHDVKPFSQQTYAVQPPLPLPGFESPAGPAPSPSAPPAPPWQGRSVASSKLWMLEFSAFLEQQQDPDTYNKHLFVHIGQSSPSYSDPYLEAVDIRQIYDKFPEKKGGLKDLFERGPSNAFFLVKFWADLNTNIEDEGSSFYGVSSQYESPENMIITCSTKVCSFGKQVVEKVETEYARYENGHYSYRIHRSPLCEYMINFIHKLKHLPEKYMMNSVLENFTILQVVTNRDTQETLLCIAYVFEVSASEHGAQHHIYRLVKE
Transcriptional enhancer factor TEF-3 (Mus musculus), sequence (Q62296 whole entry): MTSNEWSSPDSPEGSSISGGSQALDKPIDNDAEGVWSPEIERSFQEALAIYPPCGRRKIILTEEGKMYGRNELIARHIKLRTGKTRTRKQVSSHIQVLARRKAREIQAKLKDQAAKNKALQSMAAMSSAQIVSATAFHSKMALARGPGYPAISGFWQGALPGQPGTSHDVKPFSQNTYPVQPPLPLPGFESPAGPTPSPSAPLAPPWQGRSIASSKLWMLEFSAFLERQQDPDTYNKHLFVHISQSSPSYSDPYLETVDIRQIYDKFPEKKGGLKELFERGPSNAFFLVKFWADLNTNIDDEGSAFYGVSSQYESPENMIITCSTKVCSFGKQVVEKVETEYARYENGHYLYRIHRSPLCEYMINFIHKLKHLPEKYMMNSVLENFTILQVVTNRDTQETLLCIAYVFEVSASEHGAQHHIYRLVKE

The term inhibition denotes the relative decrease from the control value, in per cent. By IC50 is commonly meant the concentration that gives 50% inhibition. As to `COc1c(C(Nc2ccccc2)c2ccccc2)oc(CO)cc1=O` (configuration not stated), in experiment [1], the inhibition entry was “inactive”. Further, the outcome in experiment [2] and in experiment [9] was inactive. Also, the IC50 in experiment [3] is 9.5 µM; in [4] (read-out: IC50(app)), over 100 µM; in experiment [6], 41.6 µM. Moreover, the inhibition in [5] was under 50%. Also, the Ratio IC50 in [7] is over 200. The Tm in experiment [8] came to 41 °C.
With `O=c1cc(CO)oc(C(Nc2ccccn2)c2cccnc2)c1O` (configuration not stated), the IC50 in experiment [4] (read-out: IC50(app)) was over 100 µM; in experiment [6] it was 14.7 µM. The inhibition in experiment [5] is over 50%.
On to `O=c1cc(CO)oc(C(Nc2nccs2)c2ccccc2)c1O` (configuration not stated), for which the IC50 in experiment [4] (read-out: IC50(app)) amounted to 53.4 µM; in experiment [6], 5.6 µM. Moreover, in experiment [5], the inhibition was over 50%. Besides, in experiment [8], the Tm came to 41 °C.
Turning to `O=c1cc(CO)oc(C(Nc2cccc(F)c2)c2ccccc2)c1O` (configuration not stated), the values for the IC50 in experiment [4] (read-out: IC50(app)) and in experiment [6] were 1.5 µM and 0.2 µM, respectively. The inhibition in experiment [5] is over 50%.
Take `O=c1cc(CO)oc(C(c2ccccc2)N2Cc3ccccc3C2)c1O` (configuration not stated): the IC50 in experiment [4] (read-out: IC50(app)) was determined as 13.2 µM; in experiment [6], 0.9 µM. For the same compound, the inhibition in [5] was over 50%.
For `CC(C)C(Nc1ccccc1)c1oc(CO)cc(=O)c1O` (configuration not stated), in that order: over 100 µM, 38.1 µM and over 50%.
For `NC(=O)c1ccc(NC(c2ccccc2)c2oc(CO)cc(=O)c2O)cc1` (configuration not stated), in that order: 1.7 µM, 0.3 µM and over 50%.
As to `O=c1cc(CO)oc(C(Nc2cccc(F)c2)c2ccccn2)c1O` (configuration not stated), the IC50 in [4] (read-out: IC50) is 8.7 µM. Also, the inhibition in experiment [5] was over 50%.
With `O=c1cc(CO)oc(C(Nc2ccccc2)c2ccc(Br)cc2)c1O` (configuration not stated), the IC50 in [4] (read-out: IC50(app)) was 1.2 µM; in [6], 0.2 µM. The inhibition in [5] was over 50%.
In the case of `O=c1cc(CO)oc(C(Nc2ccccn2)c2ccccc2F)c1O` (configuration not stated), the IC50 in [4] (read-out: IC50) was 3.2 µM; in [4] (read-out: IC50(app)), 3.2 µM; in experiment [6], 0.3 µM. Moreover, in [5], the inhibition is over 50%.
Take `O=c1cc(CO)oc(C(Nc2ncccn2)c2ccccc2)c1O` (configuration not stated): the results for the IC50 in experiment [4] (read-out: IC50(app)) and in experiment [6] were over 100 µM and 13.4 µM, respectively. Further, the inhibition in [5] was over 50%.
The corresponding values for `O=c1cc(CO)oc(C(Nc2ccccn2)c2ccccc2)c1O` (configuration not stated) are 3.1 µM, 0.3 µM and over 50%.
With `O=c1cc(CO)oc(C(Nc2ccccn2)c2ccccn2)c1O` (configuration not stated), the IC50 in experiment [4] (read-out: IC50(app)) is over 100 µM; in experiment [6], 16 µM. Further, in experiment [5], the inhibition is over 50%.
The corresponding values for `O=c1cc(CO)oc(C(Nc2ccccc2)c2ccc(F)cc2)c1O` (configuration not stated) are 1.9 µM, 0.3 µM and over 50%.
For `O=c1cc(CO)oc(C(NCc2ccccc2)c2ccccc2)c1O` (configuration not stated), in that order: 4 µM, 0.4 µM and over 50%.
For `O=c1cc(CO)oc(CNc2ccccc2)c1O`, in that order: over 100 µM, 36.4 µM and over 50%.
With `Cc1ccnc(NC(c2ccccc2)c2oc(CO)cc(=O)c2O)c1` (configuration not stated), the values for the IC50 in [4] (read-out: IC50(app)) and in experiment [6] were 2.4 µM and 0.3 µM, respectively. Also, in experiment [5], the inhibition was over 50%.
The corresponding values for `O=c1cc(CO)oc(C(Nc2ccccc2)c2ccccc2F)c1O` (configuration not stated) are 0.7 µM, 0.1 µM and over 50%.
For the compound `CCCCCCCCCCCCCCCC(=O)O`, in experiment [4], the inhibition entry is “Dose-dependent effect”.
For the compound `O=c1cc(CO)oc(C(Nc2ccccc2)c2ccccn2)c1O` (configuration not stated), the IC50 in [4] (read-out: IC50(app)) amounted to 18.9 µM; in [6], 0.5 µM. In addition, the inhibition in experiment [5] was over 50%.
For the compound `O=C(O)c1ccccc1Nc1cccc(C(F)(F)F)c1`, in [4], the inhibition entry was “Dose-dependent effect”.
In the case of `CC(C)c1ccc(C(Nc2ccccc2)c2oc(CO)cc(=O)c2O)cc1` (configuration not stated), the IC50 was 1 µM in [4] (read-out: IC50(app)) and 0.2 µM in experiment [6]. In addition, the inhibition in [5] is over 50%.
The corresponding values for `O=c1cc(CO)oc(C(Nc2ccccc2)C2CCCCC2)c1O` (configuration not stated) are over 100 µM, 22.6 µM and over 50%.
The corresponding values for `Cc1ccc(C(Nc2ccccc2)c2oc(CO)cc(=O)c2O)cc1` (configuration not stated) are 1.3 µM, 0.2 µM and over 50%.
The corresponding values for `NC(=O)c1ccc(C(Nc2ccccc2)c2oc(CO)cc(=O)c2O)cc1` (configuration not stated) are 1.5 µM, 0.3 µM and over 50%.
Take `O=c1cc(CO)oc(C(Nc2ccccc2)c2ccc3ccccc3c2)c1O` (configuration not stated): the IC50 in experiment [4] (read-out: IC50(app)) came out at 1.1 µM; in experiment [6], 0.2 µM. The inhibition in experiment [5] was over 50%.
On to `O=C(O)c1cccnc1Nc1cccc(C(F)(F)F)c1` [NIFLUMIC ACID], for which the figures for the IC50 in experiment [4] (read-out: IC50(app)) and in [6] were 41.9 µM and 5.9 µM, respectively. Moreover, the inhibition entry in experiment [4] was “Dose-dependent effect”.
For `CCOC(=O)C1CCCN(Cc2oc(CO)cc(=O)c2O)C1` (configuration not stated), the IC50 in experiment [4] (read-out: IC50) was over 100 µM. In experiment [5], the inhibition is under 50%.
For `O=c1cc(CO)oc(CN2CCN(c3ccccn3)CC2)c1O`, in that order: over 100 µM and under 50%.
On to `CC(C)NC(c1ccccc1)c1oc(CO)cc(=O)c1O` (configuration not stated), for which the IC50 in [4] (read-out: IC50(app)) is 16.8 µM; in experiment [6] it was 1.5 µM. Further, the inhibition in [5] is over 50%.
As for `O=c1cc(CO)oc(C(Nc2nccs2)c2ccc(F)cc2)c1O` (configuration not stated), the IC50 in [4] (read-out: IC50) came to 43.1 µM. Further, the inhibition in experiment [5] was over 50%.
On to `COc1c(C(Nc2ccccn2)c2ccccc2F)oc(CO)cc1=O` (configuration not stated), for which the IC50 in experiment [4] (read-out: IC50(app)) was over 100 µM; in experiment [6], 49.9 µM. Besides, the inhibition in [5] was under 50%. Further, the Ratio IC50 in experiment [7] was over 200.
`O=c1cc(CO)oc(C(Nc2nc3ccccc3[nH]2)c2ccccc2)c1O` (configuration not stated): the figures for the IC50 in experiment [4] (read-out: IC50(app)) and in experiment [6] were over 100 µM and 6.4 µM, respectively. Further, in [5], the inhibition is over 50%.
The corresponding values for `NC(=O)c1ccc(NC(c2ccccn2)c2oc(CO)cc(=O)c2O)cc1` (configuration not stated) are 9.2 µM, 1.1 µM and over 50%.
With `O=c1cc(CO)oc(C(Nc2ccccn2)c2ccc(Br)cc2)c1O` (configuration not stated), the results for the IC50 in [4] (read-out: IC50(app)) and in experiment [6] were 3.7 µM and 0.4 µM, respectively. Besides, in experiment [5], the inhibition was over 50%. In addition, the Tm in [8] worked out at 39 °C.
For `O=C(CCl)c1ccccc1Nc1cccc(C(F)(F)F)c1`, the IC50 in experiment [4] (read-out: IC50(app)) was determined as 0.8 µM; in experiment [6], 14.1 µM. The inhibition entry in experiment [4] is “Dose-dependent effect”.
Regarding `CSCC[C@H](NCc1oc(CO)cc(=O)c1O)C(=O)O`, the IC50 in experiment [4] (read-out: IC50) was over 100 µM. Besides, in experiment [5], the inhibition is under 50%.
